Published values pooled from the literature.
Compare with care: the assays were run in different laboratories. Values after ≈ are worked out from the molar mass of the structure shown.
Organism: Lodderomyces parapsilosis
Observed: microbial growth

Compound	method	strain	time	quantity	value
CC(=O)c1ccc(-c2ccc3oc(C(=O)c4cc(O)c(O)c(O)c4)cc3c2)cc1	broth dilution			MIC	2 to 4 mg/L (≈ 5.15 to 10.3 µM)
CCCCCCCCCCN1CCN(CC(O)(Cn2cncn2)c2ccc(F)cc2F)CC1 (stereo not shown)	broth dilution	ATCC22019	48 h	MIC	0.015 mg/L (≈ 0.0324 µM)
CC(=O)N1CCN(c2ccc(OCC3COC(Cn4ccnc4)(c4ccc(Cl)cc4Cl)O3)cc2)CC1 (stereo not shown)				MIC90	0.125 mg/L (≈ 0.235 µM)
CCCCCCCCCCCCCCN1CCN(CC(O)(Cn2cncn2)c2ccc(F)cc2F)CC1 (stereo not shown)	broth dilution	ATCC22019	48 h	MIC	> 31.3 mg/L
OC(Cn1cncn1)(Cn1cncn1)c1ccc(F)cc1F	broth dilution		24 h	MIC90	0.5 mg/L (≈ 1.63 µM)
CCCCCCCCCCCCCN1CCNCC1	broth dilution	ATCC22019	48 h	MIC	1.95 mg/L (≈ 7.26 µM)
C[C@@H]1[C@H](O)[C@@H](C)/C=C/C=C/C=C/C=C/C=C/C=C/C=C/[C@H](O[C@@H]2O[C@H](C)[C@@H](O)[C@H](N)[C@@H]2O)C[C@@H]2O[C@](O)(C[C@@H](O)C[C@@H](O)[C@H](O)CC[C@@H](O)C[C@@H](O)CC(=O)O[C@H]1C)C[C@H](O)[C@H]2C(=O)O				MIC90	0.125 mg/L (≈ 0.135 µM)
O=C1/C(=C/c2cc(O)c(O)c(O)c2)Oc2cccc(O)c21	broth dilution			MIC	16 mg/L (≈ 55.9 µM)
C[C@@H](c1ncncc1F)[C@](O)(Cn1cncn1)c1ccc(F)cc1F				MIC90	0.016 mg/L (≈ 0.0458 µM)
C[C@@H]1[C@H](O)[C@@H](C)/C=C/C=C/C=C/C=C/C=C/C=C/C=C/[C@H](O[C@@H]2O[C@H](C)[C@@H](O)[C@H](N)[C@@H]2O)C[C@@H]2O[C@](O)(C[C@@H](O)C[C@@H](O)[C@H](O)CC[C@@H](O)C[C@@H](O)CC(=O)O[C@H]1C)C[C@H](O)[C@H]2C(=O)O	broth dilution			MIC	0.25 mg/L (≈ 0.271 µM)
